From PMC9279720 (Acta Pharmaceutica Sinica. B, 2021)

Columns and labels:
HCMV ADCREGFP [1] = assay: HCMV replication assay; assay type: cell-based, Human cytomegalovirus (HCMV); details: for SI (selectivity index, CC50/EC50): CC50 (HFF) / EC50 (HCMV); for Antiviral activity/potency in words: concentrations up to 50 μmol/L
Cell viability assay = assay type: cell-based; details: human, HFF cells (no virus)
pUL89-C = target: T1, pUL89-C (Human cytomegalovirus, UniProt P16732); assay: In vitro pUL89-C endonuclease assay; assay type: biochemical, HCMV; details: read-out: Endonuclease inhibition (%) at 20 μmol/L
T1 sequence (P16732 418-674 limits assumed): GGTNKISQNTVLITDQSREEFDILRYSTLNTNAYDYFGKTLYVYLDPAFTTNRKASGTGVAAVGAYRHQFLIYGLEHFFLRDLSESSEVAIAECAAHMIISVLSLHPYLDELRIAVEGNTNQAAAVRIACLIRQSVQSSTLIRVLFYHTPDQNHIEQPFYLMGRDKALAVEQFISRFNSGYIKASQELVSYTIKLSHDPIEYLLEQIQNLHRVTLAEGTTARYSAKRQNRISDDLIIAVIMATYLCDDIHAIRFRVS

HFF cells = assay: Cell viability assay; assay type: cell-based; details: for Cytotoxicity in words: HFFs
HCMV ADCREGFP [2] = assay: Compound withdrawal assay; assay type: cell-based, Human cytomegalovirus (HCMV); details: 5 × EC50, removed at indicated times, read at 168 h
Summary of the method: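 HFFs in DMEM/5% FBS, inoculated with the virus at MOI 0.01 for 2 h before compound or 0.5% DMSO was added. At each withdrawal time, wells were washed twice in PBS and refed with 0.5% DMSO medium. Cells were lysed in Tris/DTT/Triton buffer and GFP read at ex/em 495/515 nm. Triplicate-well means.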

[3] = Plasma stability assay, human plasma; assay type: in vitro ADME; details: for half-life at 1 μmol/L: human, plasma, pH 7.4; for Plasma stability in words: species not told apart in the sentence (human and mouse in Table 3)
Summary of the method: (§1)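 Test compound (1 μmol/L final) incubated at 37 °C in human or CD-1 mouse plasma diluted to 80% with 0.1 mol/L potassium phosphate, pH 7.4. Aliquots taken at time points up to […], quenched with acetonitrile/0.1% formic acid and centrifuged at 4 °C. Percent remaining and half-life determined by LC/MS/MS.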

[4] = Parallel artificial membrane permeability assay; assay type: in vitro ADME; details: for Papp at 5 h, 2 μmol/L: PAMPA
Summary of the method: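 Pre-coated lipid PAMPA plate system. Donor wells held test compound at 2 μmol/L in DPBS; acceptor wells held blank DPBS. Incubated 5 h at 25 °C without agitation. Donor and acceptor concentrations measured by LC/MS/MS. Pe calculated from an equilibrium-concentration equation (filter area 0.3 cm2). Compounds classed as high or low permeability at a cutoff of 1.5 × 10−6 cm/s.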

HCMV ADCREGFP [5] = assay: Time of addition assay; assay type: cell-based, Human cytomegalovirus (HCMV); details: 5 × EC50, added at indicated times post infection
Summary of the method: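 HFFs seeded at 1.75 × 10^4 cells/well, grown 24 h in DMEM/10% FBS/1% P/S, then inoculated at MOI 0.01. Cells were held in DMEM with 5% FBS, 1% P/S and 0.5% DMSO until compound was added. GFP intensity was read after lysis; triplicate-well means were normalized to DMSO.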

[6] = Plasma stability assay, mouse plasma; assay type: in vitro ADME, mouse (CD-1); details: CD-1, mouse, pH 7.4
Summary of the method: as §1

[7] = Microsomal stability assay, human liver microsomes; assay type: in vitro ADME; details: for half-life at 1 μmol/L: human, liver microsomes, pH 7.4; for Microsomal stability in words: species not told apart in the sentence (human and mouse in Table 3)
Summary of the method: (§2)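 Test compound (1 μmol/L final) incubated at 37 °C with liver microsomes (human or CD-1 mouse; 0.5 mg/mL protein) and 1 mmol/L MgCl2 in 0.1 mol/L potassium phosphate, pH 7.4. Reaction started with NADPH (1 mmol/L final); a no-NADPH control and a verapamil positive control were run alongside. Samples taken up to 60 min and quenched in acetonitrile/0.1% formic acid. Half-life determined by LC/MS/MS.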

[8] = Microsomal stability assay, mouse liver microsomes; assay type: in vitro ADME; details: CD-1, mouse, pH 7.4
Summary of the method: as §2

Row | Structure (SMILES) | SI (selectivity index, CC50/EC50) (HCMV ADCREGFP [1]) | CC50 at 168 h (Cell viability assay) [µM] | inhibition at 20 µM (pUL89-C) [%] | other results
1 | Nc1nc(O)c2ncn(COC(CO)CO)c2n1 [Compound 1, ganciclovir, reference compound] | >50 | > 50 |  | 
2 | O=C(NCc1ccc(F)cc1)c1cn(Cc2ccc(F)cc2)cc(O)c1=O [Compound 8b] | 8.2 | 6.4 ± 3.7 | 7 | 
3 | O=C(NCc1ccccc1)c1cn(Cc2ccc(F)cc2)cc(O)c1=O [Compound 8d] | 4.7 | 7.1 ± 6.4 | 9 | 
4 | O=C(NCc1ccccc1F)c1cn(Cc2ccc(F)cc2)cc(O)c1=O [Compound 8e] | 3.6 | 5.8 ± 2.1 | 6 | 
5 | O=C(NCc1cccc(F)c1)c1cn(Cc2ccc(F)cc2)cc(O)c1=O [Compound 8f] | 4.0 | 3.9 ± 1.8 | 7 | 
6 | O=C(NCc1ccc(Cl)cc1F)c1cn(Cc2ccc(F)cc2)cc(O)c1=O [Compound 8k] | 4.4 | 2.4 ± 0.07 | 14 | 
7 | O=C(NCc1ccc(F)c(Cl)c1)c1cn(Cc2ccc(F)cc2)cc(O)c1=O [Compound 8n] | 6.3 | 3.9 ± 2.3 | 5 | 
8 | O=C(NCc1c(F)cccc1Cl)c1cn(Cc2ccc(F)cc2)cc(O)c1=O [Compound 8p] |  |  | 5 | viability at 168 h, 50 μmol/L (Cell viability assay): ~50%; Cytotoxicity in words (HFF cells): cytostatic but not a cytotoxic effect; Metabolic activity compared to DMSO (MTS assay) (HFF cells; across all compound concentrations 0.2–50 μmol/L): approximately 50%
9 | O=C(NCc1ccc(Br)cc1F)c1cn(Cc2ccc(F)cc2)cc(O)c1=O [Compound 8q] | >41 | > 25 | 9 | 
10 | N#Cc1ccc(CNC(=O)c2cn(Cc3ccc(F)cc3)cc(O)c2=O)c(F)c1 [Compound 8r] | >42 | > 50 | 5 | 
11 | Cc1cc(CNC(=O)c2cn(Cc3ccc(F)cc3)cc(O)c2=O)ccc1F [Compound 8s] | 10 | 10 ± 5.4 | 6 | 
12 | O=C(NCc1ccc(C(F)(F)F)cc1F)c1cn(Cc2ccc(F)cc2)cc(O)c1=O [Compound 8u] | >46 | > 25 | 3 | 
13 | O=C(NCc1cc(F)c(F)cc1F)c1cn(Cc2ccc(F)cc2)cc(O)c1=O [Compound 8v] | 8.1 | 5.7 ± 2 | 5 | 
14 | O=C(Nc1ccc(F)cc1)c1cn(Cc2ccc(F)cc2)cc(O)c1=O [Compound 9b] | 6.4 | 5.6 ± 1.3 | 9 | 
15 | CC1(C)OB(c2ccc(NC(=O)c3cn(Cc4ccc(F)cc4)cc(O)c3=O)cc2)OC1(C)C [Compound 9c] | >17 | > 50 | 7 | Antiviral activity/potency in words (HCMV ADCREGFP [1]): decreased potency; Cytotoxicity in words (HFF cells): no cytotoxicity
16 | CC(NC(=O)c1cn(Cc2ccc(F)cc2)cc(O)c1=O)c1ccc(F)cc1F (centres unmarked) [Compound 10] | >94 | > 50 | 5 | 
17 | CN(Cc1ccc(F)cc1F)C(=O)c1cn(Cc2ccc(F)cc2)cc(O)c1=O [Compound 11] | 8.6 | 12 ± 4.9 | 6 | 
18 | O=C(NCCc1ccc(F)cc1F)c1cn(Cc2ccc(F)cc2)cc(O)c1=O [Compound 12] | >116 | > 50 | 10 | Compound withdrawal, result in words (HCMV ADCREGFP [2]): inhibit a step in viral replication between LTV and GCV; half-life at 1 μmol/L [3]: > 24 h; Plasma stability in words [3]: excellent; PAMPA permeability class [4]: high permeability; Papp at 5 h, 2 μmol/L [4]: 4.5 ± 0.9 ×10⁻⁶ cm/s; Time of addition, result in words (HCMV ADCREGFP [5]): inhibit viral replication at a stage between when GCV and LTV are active; half-life at 1 μmol/L [6]: > 24 h; half-life at 1 μmol/L [7]: 0.668 ± 0.03 h; Microsomal stability in words [7]: good; half-life at 1 μmol/L [8]: 0.433 ± 0.0167 h
19 | O=C(NCc1ccc(F)cc1F)c1cn(Cc2ccccc2)cc(O)c1=O [Compound 13] | >50 | > 50 | 6 | Compound withdrawal, result in words (HCMV ADCREGFP [2]): viral replication recovered similarly to GCV; half-life at 1 μmol/L [3]: > 24 h; Plasma stability in words [3]: excellent; PAMPA permeability class [4]: high permeability; Papp at 5 h, 2 μmol/L [4]: 9.1 ± 1.1 ×10⁻⁶ cm/s; Time of addition, result in words (HCMV ADCREGFP [5]): active similar to, or possibly later than, LTV; half-life at 1 μmol/L [6]: > 24 h; half-life at 1 μmol/L [7]: 1.7 ± 0.197 h; Microsomal stability in words [7]: good; half-life at 1 μmol/L [8]: 0.895 ± 0.00667 h
20 | O=C(NCc1ccc(F)cc1F)c1cn(C2CC2)cc(O)c1=O [Compound 14] | >5.2 | > 25 | 7 | 
21 | O=C(NCc1ccc(F)cc1F)c1c[nH]cc(O)c1=O [Compound 15] | >6.3 | > 50 | 7 | 
22 | O=C(NCc1ccc(F)cc1F)c1cn(Cc2ccc(F)cc2)ccc1=O [Compound 17] | >7.6 | > 50 | 5 | 
23 | CCOC(=O)c1cn(Cc2ccc(F)cc2)ccc1=O [Compound 42] |  | > 50 | 7 | Antiviral activity/potency in words (HCMV ADCREGFP [1]): no antiviral activity
24 | COc1cccc(N2CCN(C3=Nc4c(F)cccc4[C@H](CC(=O)O)N3c3cc(C(F)(F)F)ccc3OC)CC2)c1 [LTV, letermovir, reference compound] |  |  |  | Compound withdrawal, result in words (HCMV ADCREGFP [2]): the viral infection rebounded quickly compared to GCV
